# Assay results: ChEMBL document CHEMBL3425458, “Design, synthesis and antitumor activity of triterpenoid pyrazine derivatives from 23-hydroxybetulinic acid” (Eur J Med Chem, 2015)
# Tests used:
# [1] = Antiproliferative activity against human HL60 cells assessed as growth inhibition after 72 hrs by MTT assay; assay type: functional, cell-based; details: HL-60, 72 h
# Method in brief: (§1)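 Values are mean ± S.D. from three different experiments, each performed in triplicate.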
# B16 [2] = assay: Cell cycle arrest in mouse B16 cells assessed as accumulation of cells at G2/G1 phase at 2.5 uM after 72 hrs by propidium iodide staining based flow cytometry (reference value: 1.83%); assay type: functional
# B16 [3] = assay: Cell cycle arrest in mouse B16 cells assessed as accumulation of cells at G2/G1 phase at 5 uM after 72 hrs by propidium iodide staining based flow cytometry (reference value: 1.83%); assay type: functional
# B16 [4] = assay: Induction of apoptosis in mouse B16 cells assessed as late apoptotic cells at 2.5 uM after 72 hrs by Annexin V-FITC/propidium iodide staining-based flow cytometry (reference value: 3.51%); assay type: functional
# Method in brief: (§2)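 B16 cells were treated with vehicle or 1.25, 2.5 or 5 µM for 72 h. Annexin V/PI staining was read by flow cytometry. Values are mean ± SE of at least three independent experiments.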
# B16 [5] = assay: Induction of apoptosis in mouse B16 cells assessed as viable cells at 2.5 uM after 72 hrs by Annexin V-FITC/propidium iodide staining-based flow cytometry (reference value: […]); assay type: functional; details: B16, 72 h, read-out: Activity
# B16 [6] = assay: Induction of apoptosis in mouse B16 cells assessed as early apoptotic cells at 1.25 uM after 72 hrs by Annexin V-FITC/propidium iodide staining-based flow cytometry (reference value: 2.15%); assay type: functional; method in brief: as §2
# B16 [7] = assay: Cell cycle arrest in mouse B16 cells assessed as accumulation of cells at G2 phase at 5 uM after 72 hrs by propidium iodide staining based flow cytometry (reference value: 16.73%); assay type: functional
# [8] = Antiproliferative activity against human HL7702 cells assessed as growth inhibition after 72 hrs by MTT assay; assay type: cell-based; details: L02, 72 h
# Method in brief: (§3)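 MTT assay on normal human hepatocyte line HL-7702, with 72 h treatment. Selectivity index is the IC50 in HL-7702 divided by the IC50 in each cancer cell line.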
# HeLa [9] = assay: Selectivity index, ratio of IC50 for human HL7702 cells to IC50 for human HeLa cells by MTT assay; method in brief: as §3
# B16 [10] = assay: Induction of apoptosis in mouse B16 cells assessed as necrotic cells at 2.5 uM after 72 hrs by Annexin V-FITC/propidium iodide staining-based flow cytometry (reference value: […]); assay type: functional; method in brief: as §2
# B16 [11] = assay: In vivo antitumor activity against mouse B16 cells xenografted in mouse assessed as tumor growth inhibitory ratio at 30 mg/kg, ip administered after 7 days of tumor transplantation measured at 25th day after tumor inoculation; assay type: functional; details: 168 h, route intraperitoneal
# B16 [12] = assay: Induction of apoptosis in mouse B16 cells assessed as late apoptotic cells at 5 uM after 72 hrs by Annexin V-FITC/propidium iodide staining-based flow cytometry (reference value: 3.51%); assay type: functional; method in brief: as §2
# B16 [13] = assay: Induction of apoptosis in mouse B16 cells assessed as viable cells at 1.25 uM after 72 hrs by Annexin V-FITC/propidium iodide staining-based flow cytometry (reference value: […]); assay type: functional; details: B16, 72 h, read-out: Activity
# B16 [14] = assay: Antiproliferative activity against mouse B16 cells assessed as growth inhibition after 72 hrs by MTT assay; assay type: functional, cell-based; details: B16, 72 h
# Method in brief: (§4)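 IC50 is the concentration inhibiting 50% cell growth. Values are mean ± S.D. from three different experiments, each performed in triplicate.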
# B16 [15] = assay: Cell cycle arrest in mouse B16 cells assessed as accumulation of cells at G2/G1 phase at 1.25 uM after 72 hrs by propidium iodide staining based flow cytometry (reference value: 1.83%); assay type: functional
# B16 [16] = assay: Induction of apoptosis in mouse B16 cells assessed as viable cells at 5 uM after 72 hrs by Annexin V-FITC/propidium iodide staining-based flow cytometry (reference value: […]); assay type: functional; details: B16, 72 h, read-out: Activity
# B16 [17] = assay: Induction of apoptosis in mouse B16 cells assessed as necrotic cells at 5 uM after 72 hrs by Annexin V-FITC/propidium iodide staining-based flow cytometry (reference value: […]); assay type: functional; method in brief: as §2
# [18] = Selectivity index, ratio of IC50 for human HL7702 cells to IC50 for human HL60 cells by MTT assay; method in brief: as §3
# B16 [19] = assay: Cell cycle arrest in mouse B16 cells assessed as accumulation of cells at S phase at 5 uM after 72 hrs by propidium iodide staining based flow cytometry (reference value: 59.21%); assay type: functional
# B16 [20] = assay: Induction of apoptosis in mouse B16 cells assessed as necrotic cells at 1.25 uM after 72 hrs by Annexin V-FITC/propidium iodide staining-based flow cytometry (reference value: […]); assay type: functional; method in brief: as §2
# B16 [21] = assay: Selectivity index, ratio of IC50 for human HL7702 cells to IC50 for mouse B16 cells by MTT assay; method in brief: as §3
# Bel-7402 = assay: Selectivity index, ratio of IC50 for human HL7702 cells to IC50 for human BEL7402 cells by MTT assay; method in brief: as §3
# B16 [22] = assay: Induction of apoptosis in mouse B16 cells assessed as early apoptotic cells at 2.5 uM after 72 hrs by Annexin V-FITC/propidium iodide staining-based flow cytometry (reference value: 2.15%); assay type: functional; method in brief: as §2
# B16 [23] = assay: Cell cycle arrest in mouse B16 cells assessed as accumulation of cells at S phase at 1.25 uM after 72 hrs by propidium iodide staining based flow cytometry (reference value: 59.21%); assay type: functional
# B16 [24] = assay: Cell cycle arrest in mouse B16 cells assessed as accumulation of cells at S phase at 2.5 uM after 72 hrs by propidium iodide staining based flow cytometry (reference value: 59.21%); assay type: functional
# Mus musculus [25] = assay: Toxicity against mouse xenografted […] cells assessed as body weight at 30 mg/kg, ip administered after 7 days of tumor transplantation (reference value: 18.1 to 18.6 gms); assay type: organism-based; set-up: dose 30 mg/kg, route intraperitoneal; details: in vivo, 168 h
# Method in brief: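 H22 liver cancer-bearing mice, 10 per group at start and end. Test article given ip at 30 mg/kg, with a vehicle group (0.5 mL/mouse, iv). Body weight was recorded at start and at end, alongside tumor weight.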
# HeLa [26] = assay: Antiproliferative activity against human HeLa cells assessed as growth inhibition after 72 hrs by MTT assay; assay type: functional, cell-based; method in brief: as §4
# B16 [27] = assay: Cell cycle arrest in mouse B16 cells assessed as accumulation of cells at G1 phase at 5 uM after 72 hrs by propidium iodide staining based flow cytometry (reference value: 24.06%); assay type: functional
# B16 [28] = assay: Cell cycle arrest in mouse B16 cells assessed as accumulation of cells at G1 phase at 2.5 uM after 72 hrs by propidium iodide staining based flow cytometry (reference value: 24.06%); assay type: functional
# H22 = assay: In vivo antitumor activity […] cells xenografted in mouse assessed as tumor growth inhibitory ratio at 30 mg/kg, ip administered after 7 days of tumor transplantation measured at 25th day after tumor inoculation; assay type: functional; details: 168 h, route intraperitoneal
# Method in brief: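 Mice bearing H22 liver cancer, 10 per group. Test article at 30 mg/kg ip. Vehicle 0.5 mL/mouse iv. Cyclophosphamide 30 mg/kg iv as positive control. Tumor weight recorded to give tumor inhibitory ratio.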
# [29] = Antiproliferative activity against human Bel7402 cells assessed as growth inhibition after 72 hrs by MTT assay; assay type: functional, cell-based; details: Bel-7402, 72 h; method in brief: as §4
# B16 [30] = assay: Induction of apoptosis in mouse B16 cells assessed as early apoptotic cells at 5 uM after 72 hrs by Annexin V-FITC/propidium iodide staining-based flow cytometry (reference value: 2.15%); assay type: functional; method in brief: as §2
# B16 [31] = assay: Cell cycle arrest in mouse B16 cells assessed as accumulation of cells at G2 phase at 1.25 uM after 72 hrs by propidium iodide staining based flow cytometry (reference value: 16.73%); assay type: functional
# Mus musculus [32] = assay: Toxicity against mouse xenografted with mouse B16 cells assessed as body weight at 30 mg/kg, ip administered after 7 days of tumor transplantation (reference value: 18.2 to 18.3 gms); assay type: organism-based; set-up: dose 30 mg/kg, route intraperitoneal; details: in vivo, 168 h
# B16 [33] = assay: Cell cycle arrest in mouse B16 cells assessed as accumulation of cells at G2 phase at 2.5 uM after 72 hrs by propidium iodide staining based flow cytometry (reference value: 16.73%); assay type: functional
# B16 [34] = assay: Induction of apoptosis in mouse B16 cells assessed as late apoptotic cells at 1.25 uM after 72 hrs by Annexin V-FITC/propidium iodide staining-based flow cytometry (reference value: 3.51%); assay type: functional; method in brief: as §2
# B16 [35] = assay: Cell cycle arrest in mouse B16 cells assessed as accumulation of cells at G1 phase at 1.25 uM after 72 hrs by propidium iodide staining based flow cytometry (reference value: 24.06%); assay type: functional
# [36] = Antiproliferative activity against human SF763 cells assessed as growth inhibition after 72 hrs by MTT assay; assay type: functional, cell-based; details: SF763, 72 h; method in brief: as §1
# [37] = Selectivity index, ratio of IC50 for human HL7702 cells to IC50 for human SF763 cells by MTT assay; method in brief: as §3
compound,measurement,setting,value
C=C(C)[C@@H]1CC[C@]2(C(=O)N3CCOCC3)CC[C@]3(C)[C@H](CC[C@@H]4[C@@]5(C)Cc6nccnc6[C@@](C)(COC(C)=O)[C@@H]5CC[C@]43C)[C@@H]12,IC50,[1],7.11 µM
same,Activity,B16 [2],1.85%
same,Activity,B16 [3],1.85%
same,Activity,B16 [4],11.48%
same,viability at 2.5 µM,B16 [5],67.8%
same,Activity,B16 [6],11.33%
same,Activity,B16 [7],3.27%
same,IC50,[8],75.4 µM
same,Ratio IC50,HeLa [9],14.7
same,Activity,B16 [10],0.52%
same,inhibition in vivo at 30 mg/kg,B16 [11],62.7%
same,Activity,B16 [12],12.1%
same,viability at 1.25 µM,B16 [13],82.6%
same,IC50,B16 [14],4.42 µM
same,Activity,B16 [15],1.82%
same,viability at 5 µM,B16 [16],40.6%
same,Activity,B16 [17],1.96%
same,Ratio IC50,[18],11
same,Activity,B16 [19],63.27%
same,Activity,B16 [20],0.86%
same,Ratio IC50,B16 [21],17.1
same,Ratio IC50,Bel-7402,11
same,Activity,B16 [22],20.14%
same,Activity,B16 [23],61.15%
same,Activity,B16 [24],58.79%
same,Activity,Mus musculus [25],25.9 g
same,IC50,HeLa [26],5.13 µM
same,Activity,B16 [27],33.46%
same,Activity,B16 [28],34.67%
same,inhibition in vivo at 30 mg/kg,H22,55.6%
same,IC50,[29],7.03 µM
same,Activity,B16 [30],45.34%
same,Activity,B16 [31],9.18%
same,Activity,Mus musculus [32],25.9 g
same,Activity,B16 [33],6.54%
same,Activity,B16 [34],5.18%
same,Activity,B16 [35],29.67%
same,IC50,[36],3.53 µM
same,Ratio IC50,[37],21.4
